A selection: hits, their analogues and other compounds. The true share with any hit is near 3.3%.
IL1B NFkB pot: enhances IL-1B driven NFkB nuclear translocation; AID 819; HUVEC IL-1B NFkB p65 nuclear translocation imaging; activation, % at 2 µM; actives 0.3% (n = 94,000);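 active = activation above 40%, about the mean plus 3 SD, also judged a hit on visual image review; inconclusive = activation above 40% but not a hit on visual review; inactive = activation not above 40% and no visual hit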;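 note: percent activation is computed from the nuclear over cytoplasmic p65 intensity ratio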
Measles CPE: protection of cells from measles virus. Measles virus-infected cells, CPE protection, absorbance. protection (pct of control), % at 4 µM. actives 1.5% (n = 140,000); in the data active = protection mostly above about 24%, no sharp cut-off; inactive = mostly below about 26%
IL1B cytotox: toxic to HUVEC cells under IL-1B stimulation; HUVEC cell count loss, Hoechst imaging, IL-1B stimulated; cell count reduction, % at 2 µM; actives 0.41% (n = 94,000); AID 845;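 active = cell count reduction more than 3 SD above the screen-wide mean, cut at about 70% in these data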;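 note: normalized per plate to untreated control cells as the no-loss baseline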
NFkB transloc inh: blocks IL-1B driven NFkB nuclear translocation in HUVEC cells; HUVEC IL-1B NFkB p65 nuclear translocation imaging; inhibition, % at 2 µM; actives 0.43% (n = 94,000);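 active = inhibition above about 30% together with a positive call from visual inspection of the well image, limit read from the data; inconclusive = inhibition above a set limit but visual check negative; inactive = inhibition not above a set limit, visual check negative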;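 note: nuclear over cytoplasmic p65 intensity ratio measured by imaging; 0% = IL-1B stimulated DMSO wells and 100% = unstimulated DMSO wells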
FAK inh: inhibitors of human focal adhesion kinase | inhibition, %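 (tested at 7 µM)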 | biochemical FAK kinase activity assay | Q05397 | actives 0.84% (n = 97,000) | AID 727; in the data active = inhibition above about 19%;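 note: 0% = DMSO and 100% = reference compound high control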
Rev-RRE block: HIV Rev-RRE protein-RNA interaction inhibition. Rev peptide-RRE RNA binding, FRET. inhibition, % at 8 µM. actives 0.79% (n = 97,000);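 active = inhibition above the screen-wide mean plus 3 SD, cut at about 35% in these data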;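 note: 0% = median DMSO wells and 100% = median Neomycin B control wells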
Target sequence (P05866 whole entry, looked up): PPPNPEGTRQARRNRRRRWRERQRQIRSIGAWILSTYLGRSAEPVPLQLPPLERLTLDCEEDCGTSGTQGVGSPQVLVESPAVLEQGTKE
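Test system: labelled RRE RNA duplex and labelled Rev peptide. Times: 5 min compound–RNA preincubation, then 15 min with peptide, 25 °C. Doses: single-dose 8 µM. Measured by: FRET, excitation 480 nm, emission 540 nm donor and 671 nm acceptor. Measure: % inhibition of FRET ratio versus controls.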
* marks the source's active call; other numbers are inactive results; u = inconclusive; x = no result shown; [ ] = dose if it differs, or a comment.

SMILES	IL1B NFkB pot	Measles CPE	IL1B cytotox	NFkB transloc inh	FAK inh	Rev-RRE block
COc1ccc(-c2nnn(CC(=O)N3CCOCC3)n2)cc1	1.9	21.6	-12.5	-1.9	0.1	3.6
O=C(CCSc1ccc(Cl)cc1)N1CCCCCC1	-3.3	30.8*	-31.3	3.3	1.3	3.7
Nc1ccc(C(=O)OC2CCOC2=O)cc1[N+](=O)[O-] (stereo not given)	x	10.9	x	x	x	x
CN1c2ccccc2C(O)=C(C(=S)Nc2ccccc2)S1(=O)=O	x	5.7	x	x	-1.0	6.0
CCC1CCCCN1C(=O)CSc1nnc(-c2ccc(Cl)s2)o1 (stereo not given)	-4.7	6.1	87.2*	4.7	4.4	5.3
N#C/C(=C/c1cc(Br)cs1)C(=O)NCC1CCCO1 (stereo not given)	-97.2	36.9*	88.4*	97.2*	-2.2	1.3
CCOC(=O)C1=C(NC(=S)NC(=O)c2ccccc2)c2ccccc2CC1C(C)C (stereo not given)	-12.6	49.6*	-11.1	12.6	3.4	4.2
COc1ccc(N=C2NC(=O)S/C2=C\c2ccc(N(C)C)cc2)cc1	3.3	9.8	-27.1	-3.3	-3.3	116.7*[fluorescence artefact?]
Cc1ccc(-c2onc3ccc(C4(C)OCCO4)cc23)cc1	2.6	18.0	17.4	-4.3	0.4	-1.5
CCc1cc(-c2n[nH]c(=S)n2N)n(C)n1	8.1	21.4	-107.7	-8.1	0.8	0.8
COC(=O)[C@@H](NC(=O)Nc1ccc(C(C)=O)cc1)C(C)C	2.1	104.2*	28.0	-2.1	7.1	6.8
COc1ccccc1NS(=O)(=O)c1cc(C(=O)N2CC(C)CC(C)C2)ccc1C (stereo not given)	20.0	8.7	-6.8	-20.0	2.5	-1.5
CCNC(=S)NNC(=O)c1cc(Br)cs1	x	3.8	x	x	x	x
CC(Oc1ccccc1)C(=O)NCc1cccnc1 (stereo not given)	6.9	2.6	-9.9	-6.9	-2.1	4.7
Cn1nc(-c2ccc(C(=O)Nc3cccc(Cl)c3)cc2)c2ccccc2c1=O	-7.6	37.9*	28.3	7.6	-0.1	4.9
CN(C)c1ccc(/C=c2\sc3nc(-c4ccccc4)nn3c2=O)cc1	-0.1	31.3	-52.1	0.1	-4.2	75.0*
O=C(Cn1cnc2ccccc21)N/N=C/C(Br)=C/c1ccccc1	x	25.9	x	x	x	x
CC1CN(C(=O)c2ccc(N3CCCCC3)c([N+](=O)[O-])c2)CC(C)O1 (stereo not given)	x	4.0	x	x	x	x
COc1cc(/C=C/C(=O)O)cc(S(=O)(=O)NC2CC2)c1OC	x	25.8	x	x	x	x
Cc1noc(C)c1CSc1nc2sc3c(c2c(=O)n1C)CCCC3	2.6	96.1*	8.7	-2.6	-0.1	7.4
COc1ccc(NC(=O)c2cccs2)cc1	26.7	27.1	-35.1	-26.7	1.9	8.1
COc1cccc(N2C(=O)CC(N3CCN(C(=O)c4ccco4)CC3)C2=O)c1 (stereo not given)	-7.8	73.5*	-16.7	7.8	-0.9	9.8
O=C(O)C1CC=CCC1C(=O)Nc1ccc(N2CCN(Cc3ccccc3)CC2)cc1 (stereo not given)	x	6.3	x	x	x	x
O=C(c1cccc(C(F)(F)F)c1)N1CCOC12CCN(c1ncc(C(F)(F)F)cc1Cl)CC2	-33.4	13.1	-14.7	33.4*	-3.5	16.8
COc1ccc(-c2cc(C(=O)O)c3c(C)nn(-c4ccccn4)c3n2)cc1	-5.4	24.1	-10.5	5.4	-4.8	11.1
SMILES	IL1B NFkB pot	Measles CPE	IL1B cytotox	NFkB transloc inh	FAK inh	Rev-RRE block
O=C(N/N=C/c1ccc(-c2cccc(C(F)(F)F)c2)o1)c1ccccc1O	x	14.2	x	x	x	x
C/C(Cc1ccccc1)=N\NC(=O)CNC(=O)c1ccccc1Br	x	5.2	x	x	x	x
O=C1NC(=Nc2ccccc2)/C(=C/c2ccco2)S1	x	6.2	x	x	x	x
COC(=O)CNC(=O)c1c(-c2c(Cl)cccc2Cl)noc1C	3.9	41.4*	-10.9	-3.9	-0.8	3.1
COc1cc2c(cc1NC(=S)NC(=O)/C=C/c1ccc(OC)c(OC)c1)oc1ccccc12	x	53.4*	x	x	x	x
CSc1nnc2c(n1)c(C)nn2-c1ccc(C)cc1	8.2	37.9*	-23.3	-8.2	0.4	4.5
Cc1cnc(NC(=O)COc2cccc3c2OC(C)(C)C3)s1	7.4	65.4*	-3.2	-7.4	-5.9	-0.8
CCCn1nnnc1-c1cccc(Cl)c1	-1.3	60.7*	0.8	1.3	0.7	3.6
